Measurements of several laboratories.
Protocols differ between the studies behind these lines.
MAOA: Amine oxidase [flavin-containing] A (MAOA, Homo sapiens, UniProt P21397)
GSR: Glutathione reductase, mitochondrial (GSR, Homo sapiens, UniProt P00390)
ADRA1A: Alpha-1A adrenergic receptor (ADRA1A, Homo sapiens, UniProt P35348)
Oprk1: Kappa-type opioid receptor (Oprk1, Rattus norvegicus, UniProt P34975)
LDHA: L-lactate dehydrogenase A chain (LDHA, Homo sapiens, UniProt P00338)
PRMT3: Protein arginine N-methyltransferase 3 (PRMT3, Homo sapiens, UniProt O60678)
Rps6ka1: Ribosomal protein S6 kinase alpha-1 (Rps6ka1, Rattus norvegicus, UniProt Q63531)
Faah: Fatty-acid amide hydrolase 1 (Faah, Rattus norvegicus, UniProt P97612)

SMILES | target | assay | setting | inhibition [%]
O=C(Nc1ccccc1)c1ccccc1O | MAOA | enzyme activity, inhibitor | 1 µM, 20 min | 28
COc1ccc(CN[C@@H]2C[C@@H](c3ccc(Cl)c(Cl)c3)c3ccccc32)cc1 (relative stereo) | GSR | enzyme activity, inhibitor | 25 µM | < 12
CCCNc1nc2ccccc2n1Cc1ccc(Cl)cc1 | ADRA1A | ligand displacement | 10 µM | -2.69
O=C(c1ccc(Cl)cc1)N(Cc1ccccc1)C1CCCCC1 | Oprk1 | ligand displacement, radioligand | 10 µM | 82
COC(=O)CN=c1scc(-c2ccccc2)n1-c1ccc(C)cc1 | LDHA | enzyme activity, inhibitor, fluorescence | 100 µM, pH 7.2 | 52
N=C(NCCCSC[C@H]1O[C@@H](n2cnc3c(NCCCc4ccccc4)ncnc32)[C@H](O)[C@@H]1O)Nc1ccccc1 | PRMT3 | enzyme activity, inhibitor, fluorescence | 10 µM | 4.92
COc1cc(NC(C)=O)c(Cl)cc1C(=O)Nc1nccs1 | Vasoactive intestinal polypeptide receptor 1 (VIPR1, Homo sapiens, UniProt P32241) | cell-free assay | 10 µM | -13.5
N=C(NCCCSC[C@H]1O[C@@H](n2cnc3c(NCCCc4ccccc4)ncnc32)[C@H](O)[C@@H]1O)NC1CCC1 | PRMT3 | enzyme activity, inhibitor, fluorescence | 10 µM | -37.6
COC(=O)CN=c1scc(-c2ccccc2)n1-c1ccccc1 | LDHA | enzyme activity, inhibitor, fluorescence | 100 µM, pH 7.2 | 33
N=C(NCCCSC[C@H]1O[C@@H](n2cnc3c(NCCCc4ccccc4)ncnc32)[C@H](O)[C@@H]1O)NC1CC1 | PRMT3 | enzyme activity, inhibitor, fluorescence | 10 µM | -8.93
COc1cc([N+](=O)[O-])ccc1NC(=O)c1ccc(Cl)cc1 | MAOA | enzyme activity, inhibitor | 1 µM, 20 min | 2
N=C(NCCCSC[C@H]1O[C@@H](n2cnc3c(NCCCc4ccccc4)ncnc32)[C@H](O)[C@@H]1O)NCCCc1ccccc1 | PRMT3 | enzyme activity, inhibitor, fluorescence | 10 µM | 10.4
CNC(=O)c1cc(Oc2ccc(NC(=O)Nc3ccc(Cl)c(C(F)(F)F)c3)cc2)ccn1 | Rps6ka1 | enzyme activity, inhibitor | 10 µM | 19
CCN(CC)c1ccc(C2Nc3ccc(C(=O)c4ccccc4)cc3NC3=C2C(=O)CC(C)(C)C3)cc1 (stereo not drawn) | ADRA1A | ligand displacement, radioligand | 10 µM | 17
CNC(=O)[C@@]12C[C@@H]1[C@@H](n1cnc3c(NC)nc(C#Cc4ccc(Cl)s4)nc31)[C@H](O)[C@@H]2O | Translocator protein (Tspo, Rattus norvegicus, UniProt P16257) | ligand displacement, radioligand | 10 µM | 60 to 70
N=C(NCCCO)NCCCSC[C@H]1O[C@@H](n2cnc3c(NCCCc4ccccc4)ncnc32)[C@H](O)[C@@H]1O | PRMT3 | enzyme activity, inhibitor, fluorescence | 10 µM | 7.1
Cc1ccc(Nc2nccc(N(C)c3ccc4c(C)n(C)nc4c3)n2)cc1S(N)(=O)=O | Rps6ka1 | enzyme activity, inhibitor | 0.3 µM | 27
N=C(NCCCSC[C@H]1O[C@@H](n2cnc3c(NCCCc4ccccc4)ncnc32)[C@H](O)[C@@H]1O)NC1CCCC1 | PRMT3 | enzyme activity, inhibitor, fluorescence | 10 µM | -23.3

SMILES | target | assay | setting | inhibition [%]
COc1cc([N+](=O)[O-])ccc1NC(=O)c1ccccc1O | MAOA | enzyme activity, inhibitor | 1 µM, 20 min | 9
Oc1cccc(Nc2nc(-c3ccc(F)cc3F)cs2)c1 | Histamine H2 receptor (HRH2, Homo sapiens, UniProt P25021) | cell-free assay | 10 µM | -33.9
N#Cc1cc(Cn2c(N3CCCC3)nc3ccccc32)ccc1F | ADRA1A | ligand displacement | 10 µM | -11.7
Cc1ccc2c(ccn2CCC2CCN(C(=O)OC(C(F)(F)F)C(F)(F)F)CC2)c1 | Faah | enzyme activity, inhibitor | 10 µM | 36
CC(C)CCN[C@@H]1C[C@@H](c2ccc(Cl)c(Cl)c2)c2ccccc21 (relative stereo) | GSR | enzyme activity, inhibitor | 25 µM | < 12
N#Cc1ccc2c(ccn2CCC2CCN(C(=O)OC(C(F)(F)F)C(F)(F)F)CC2)c1 | Faah | enzyme activity, inhibitor | 10 µM | 45
Nc1ncnc2c1ncn2[C@@H]1O[C@H](CSCCNC(=O)NCc2ccccc2)[C@@H](O)[C@H]1O | Protein arginine N-methyltransferase 5 (PRMT5, Homo sapiens, UniProt O14744) | enzyme activity, inhibitor, radiometric | 10 µM | > 95
Cc1cc([N+](=O)[O-])ccc1NC(=O)c1ccc2c(c1)OCO2 | MAOA | enzyme activity, inhibitor | 1 µM, 20 min | 7
N=C(NCCCSC[C@H]1O[C@@H](n2cnc3c(NCCCc4ccccc4)ncnc32)[C@H](O)[C@@H]1O)NCC1CCC1 | PRMT3 | enzyme activity, inhibitor, fluorescence | 10 µM | 0
O=C(Nc1cc(F)ccc1[N+](=O)[O-])c1cc(Cl)ccc1O | MAOA | enzyme activity, inhibitor | 1 µM, 20 min | 8
CC[C@H](C)[C@H](NC(=O)[C@H](CCC(N)=O)NC(=O)[C@H](CC(C)C)NC(=O)[C@H](CCSC)NC(=O)[C@H](CCCCN)NC(=O)[C@H](CO)NC(=O)[C@H](CO)NC(=O)[C@H](CCSC)NC(=O)[C@H](CC(C)C)NC(=O)[C@H](CC(N)=O)NC(=O)[C@@H](NC(=O)[C@@H](NC(=O)[C@H](CO)NC(=O)[C@H](CC(C)C)NC(=O)[C@H](CS)NC(=O)[C@H](CCCNC(=N)N)NC(=O)[C@H](CC(=O)O)NC(=O)[C@H](Cc1c[nH]c2ccccc12)NC(=O)[C@H](Cc1ccccc1)NC(=O)[C@H](C)NC(=O)[C@H](CCC(=O)O)NC(=O)[C@@H](N)CCCCN)C(C)C)[C@@H](C)CC)C(=O)N[C@@H](CC(N)=O)C(=O)N[C@@H](C)C(=O)O | Cyclin-dependent kinase 5, with p25 (CDK5, Homo sapiens, UniProt Q00535) | enzyme activity, inhibitor, radiometric | 50 µM | 20
Cc1ccc(C(=O)Nc2ccc([N+](=O)[O-])cc2C(F)(F)F)cc1 | MAOA | enzyme activity, inhibitor | 1 µM, 20 min | 10
CN1CC(Oc2cnc(C#N)cc2-c2ccn3nc(NC(=O)C4CC4)cc3c2)C1 | Cyclin-dependent kinase-like 2 (CDKL2, Homo sapiens, UniProt Q92772) | enzyme activity, inhibitor | 1 µM | -18
COc1ccc(/C=C/C(=O)N2CCc3ccccc3C2)cc1OC | MAOA | enzyme activity, inhibitor, fluorescence | 62.5 µM | 11.3
O=C(Nc1ccc([N+](=O)[O-])cc1[N+](=O)[O-])c1ccccc1O | MAOA | enzyme activity, inhibitor | 1 µM, 20 min | 49
COC(=O)CN=c1scc(-c2ccccc2)n1-c1ccccc1C | LDHA | enzyme activity, inhibitor, fluorescence | 100 µM, pH 7.2 | 43
CC1=C(C(=O)Nc2ccc([N+](=O)[O-])cc2Cl)Cc2ccccc21 | MAOA | enzyme activity, inhibitor | 1 µM, 20 min | -3
O=C1N=C(N2CCCCN2)S/C1=C\c1ccc(F)cc1O | Oprk1 | ligand displacement, radioligand | 10 µM | 11
